Measurements from different studies.
Protocols differ between the studies behind these lines.
REN: Renin (REN, Homo sapiens, UniProt P00797)
CDK4: Cyclin-dependent kinase 4 (CDK4, Homo sapiens, UniProt P11802)

Structure (SMILES) | target | test | conditions | inhibition [%]
CN(C)C(=O)COC(=O)Cc1ccc(OC(=O)c2ccc(NC(=N)N)cc2)cc1 | REN | enzyme activity, inhibitor | 10 µM | 1
COc1cc(Nc2ncc(F)c(Nc3ccc4c(n3)NC(=O)C(C)(C)O4)n2)cc(OC)c1OC | Cyclin-G-associated kinase (GAK, Homo sapiens, UniProt O14976) | binding | 10 µM | 95
CCOC(=O)[C@H]1Cc2c(cc([N+](=O)[O-])cc2[N+](=O)[O-])[C@H](O)[C@]12C(=O)Nc1c(F)cccc12 | CDK4 | cell-free assay, inhibitor, TR-FRET | 1 µM | 32.6
C[C@H](C(=O)N[C@H]1COc2ccccc2[C@@H]1S(C)(=O)=O)c1ccc(F)cc1 | REN | enzyme activity, inhibitor | 10 µM | -2
CCOC(=O)[C@H]1Cc2c(cc([N+](=O)[O-])cc2[N+](=O)[O-])[C@@H](O)[C@@]12C(=O)Nc1cccc(Br)c12 | CDK4 | cell-free assay, inhibitor, TR-FRET | 1 µM | 45.6
O=C(Nc1cccnn1)N1CCN([C@@H]2CCOc3cc(C(F)(F)F)ccc32)CC1 | Amine oxidase [flavin-containing] A (Maoa, Rattus norvegicus, UniProt P21396) | cell-free assay | 20 µM | 14
COCCCOc1cc(C[C@@H](C[C@H](N)[C@@H](O)C[C@H](C(=O)NCC(C)(C)C(N)=O)C(C)C)C(C)C)ccc1OC | REN | enzyme activity, inhibitor | 100 pM | 0
CCOC(=O)[C@H]1Cc2c(cc([N+](=O)[O-])cc2[N+](=O)[O-])[C@H](O)[C@]12C(=O)Nc1ccc(C)cc12 | CDK4 | cell-free assay, inhibitor, TR-FRET | 1 µM | 27.1
C#Cc1n[nH]c2c(-c3cn([C@@H](C)c4ccccc4)c(=O)[nH]c3=O)cc(F)cc12 | Fibroblast growth factor receptor 3 (FGFR3, Homo sapiens, UniProt P22607) | enzyme activity, inhibitor | 0.1 µM | -2.7
CCOC(=O)[C@H]1Cc2c(cc([N+](=O)[O-])cc2[N+](=O)[O-])[C@@H](O)[C@@]12C(=O)Nc1ccc(Cl)cc12 | CDK4 | cell-free assay, inhibitor, TR-FRET | 1 µM | 70.2
Cn1cc(-c2cc(F)cc(N3CCn4c(cc5c4CCCC5)C3=O)c2CO)cc(Nc2ccc(N3CCN(C4COC4)CC3)cn2)c1=O | Serine/threonine-protein kinase 3 (STK3, Homo sapiens, UniProt Q13188) | enzyme activity, inhibitor | 0.1 µM | 13
CCOC(=O)c1ccc(OC(=O)CCCCCNC(=N)N)cc1 | REN | enzyme activity, inhibitor | 10 µM | 0
CC(C)C[C@H](NC(=O)[C@H](Cc1ccccc1)NC(=O)c1cnccn1)B(O)O | Chymotrypsinogen A (Bos taurus, UniProt P00766) | enzyme activity, inhibitor | 33 µM | 53
CCOC(=O)[C@H]1Cc2c(cc([N+](=O)[O-])cc2[N+](=O)[O-])[C@@H](O)[C@@]12C(=O)Nc1ccc(F)cc12 | CDK4 | cell-free assay, inhibitor, TR-FRET | 1 µM | 53.9
C#Cc1n[nH]c2c(-c3cn(C(C)c4ccccn4)c(=O)[nH]c3=O)cc(F)cc12 (stereo not drawn) | Ephrin type-A receptor 5 (EPHA5, Homo sapiens, UniProt P54756) | enzyme activity, inhibitor | 1 µM | 4
